Reference: ChEMBL document CHEMBL1137074, “Novel N-arylpyrazolo[3,2-c]-based ligands for the glucocorticoid receptor: receptor binding and in vivo activity” (J Med Chem, 2004)

Legend:
Glucocorticoid receptor [1] = molecular target: T1, Glucocorticoid receptor (Homo sapiens, UniProt P04150); assay: Compound was tested for inhibitory activity towards human glucocorticoid receptor
T1 sequence (P04150 whole entry): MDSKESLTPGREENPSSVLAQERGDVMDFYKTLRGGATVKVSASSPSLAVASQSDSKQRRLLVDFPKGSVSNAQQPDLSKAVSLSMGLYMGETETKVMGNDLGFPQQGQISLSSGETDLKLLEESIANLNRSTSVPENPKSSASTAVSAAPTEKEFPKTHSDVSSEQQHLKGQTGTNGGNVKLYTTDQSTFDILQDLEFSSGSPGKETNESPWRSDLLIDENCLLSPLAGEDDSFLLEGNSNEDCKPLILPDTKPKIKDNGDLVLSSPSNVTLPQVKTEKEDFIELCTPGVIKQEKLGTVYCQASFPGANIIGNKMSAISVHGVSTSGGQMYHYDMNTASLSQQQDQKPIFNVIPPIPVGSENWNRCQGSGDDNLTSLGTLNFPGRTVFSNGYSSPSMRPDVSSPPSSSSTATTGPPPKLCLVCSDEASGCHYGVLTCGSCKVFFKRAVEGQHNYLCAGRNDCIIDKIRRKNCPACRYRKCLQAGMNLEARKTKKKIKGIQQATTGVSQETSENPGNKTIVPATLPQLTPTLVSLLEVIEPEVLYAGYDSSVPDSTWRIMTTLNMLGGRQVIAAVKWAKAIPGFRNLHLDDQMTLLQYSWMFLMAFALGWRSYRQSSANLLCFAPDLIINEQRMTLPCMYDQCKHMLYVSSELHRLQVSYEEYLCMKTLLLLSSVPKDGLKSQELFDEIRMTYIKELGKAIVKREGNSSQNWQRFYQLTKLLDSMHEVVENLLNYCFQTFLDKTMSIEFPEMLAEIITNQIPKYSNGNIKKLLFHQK

Glucocorticoid receptor [2] = molecular target: T1, Glucocorticoid receptor; assay: Ability to induce human IL-6 assay in A549 lung carcinoma cell line.; type: functional, cell-based
Glucocorticoid receptor [3] = molecular target: T1, Glucocorticoid receptor; assay: Glucocorticoid induced transactivation of human tyrosine amino transferase in HepG2 cells; type: functional, cell-based
Glucocorticoid receptor [4] = molecular target: T1, Glucocorticoid receptor; assay: Ability to induce human glutamine synthetase in skeletal muscle cells; type: cell-based
Mus musculus = assay: Ability to induce mouse macrophage IL-6 assay in peritoneal exudate cells harvested by […] from C57BI/6 mice.; type: functional, cell-based
In short: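 Thioglycolate-elicited peritoneal exudate cells from C57Bl/6 mice, harvested day 3 in PBS/heparin, washed and resuspended at 5.6×10^5 cells/mL in RPMI 1640 with 10% heat-inactivated FCS. Compound (typically 3 μM final) preincubated 1 h at 37 °C, 5% CO2, then LPS or TNF added, 24 h. Supernatant IL-6 read; duplicate wells, three experiments.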

For `C[C@]12Cc3cnn(-c4ccc(F)cc4)c3C=C1CCC[C@@H]2[C@@H](O)CCC1CC1`, the IC50 (Glucocorticoid receptor [1]) was 0.0015 µM, the EC50 (Glucocorticoid receptor [2]) was 0.0086 µM and the EC50 (Glucocorticoid receptor [3]) was 0.332 µM. The EC50 (Glucocorticoid receptor [4]) was 0.066 µM and the EC50 (Mus musculus) was 0.0263 µM.

With `CC(C)(C)c1ccc(C[C@H](O)[C@H]2CCCC3=Cc4c(cnn4-c4ccc(F)cc4)C[C@@]32C)cc1` the IC50 (Glucocorticoid receptor [1]) was 0.0166 µM, the EC50 (Glucocorticoid receptor [2]) was 0.0242 µM and the EC50 (Mus musculus) was 0.0865 µM.

For `C[C@]12C=CC(=O)C=C1CCC1[C@@H]2[C@@H](O)C[C@@]2(C)[C@H]1CC[C@]2(O)C(=O)CO` (single isomer, unassigned) [PREDNISOLONE], the EC50 (Mus musculus) was 0.0057 µM.

In the case of `Cc1ccc(C[C@H](O)[C@H]2CCCC3=Cc4c(cnn4-c4ccc(F)cc4)C[C@@]32C)cc1`, the IC50 (Glucocorticoid receptor [1]) is reported as 0.0034 µM, the EC50 (Glucocorticoid receptor [2]) is reported as 0.0114 µM and the EC50 (Mus musculus) is reported as 0.0415 µM.

In the case of `C[C@]12Cc3cnn(-c4ccc(F)cc4)c3C=C1CCC[C@@H]2[C@@H](O)c1ccc(Cl)cc1`, the IC50 (Glucocorticoid receptor [1]) is reported as 0.009 µM, the EC50 (Glucocorticoid receptor [2]) is reported as 0.0019 µM and the EC50 (Mus musculus) is reported as 0.0601 µM.

In the case of `C[C@]12Cc3cnn(-c4ccc(F)cc4)c3C=C1CCC[C@@H]2[C@@H](O)Cc1ccc(F)cc1`, the IC50 (Glucocorticoid receptor [1]) is reported as 0.0028 µM, the EC50 (Glucocorticoid receptor [2]) is reported as 0.0032 µM and the EC50 (Glucocorticoid receptor [3]) is reported as 1 µM. The EC50 (Glucocorticoid receptor [4]) was 0.0537 µM and the EC50 (Mus musculus) was 0.0037 µM.

`C=CC[C@H](O)[C@H]1CCCC2=Cc3c(cnn3-c3ccc(F)cc3)C[C@@]21C` was tested, and the IC50 (Glucocorticoid receptor [1]) was 0.0039 µM, the EC50 (Glucocorticoid receptor [2]) was 0.0093 µM and the EC50 (Glucocorticoid receptor [3]) was 0.661 µM. It also gave an EC50 (Glucocorticoid receptor [4]) of 0.066 µM and an EC50 (Mus musculus) of 0.0362 µM.

Molecule `C[C@]12Cc3cnn(-c4ccc(F)cc4)c3C=C1CCC[C@@H]2[C@@H](O)c1ccc(O)cc1` has an IC50 (Glucocorticoid receptor [1]) of 0.0095 µM, an EC50 (Glucocorticoid receptor [2]) of 0.0195 µM and an EC50 (Mus musculus) of 0.0772 µM.

`C[C@H](O)[C@H]1CCCC2=Cc3c(cnn3-c3ccc(F)cc3)C[C@@]21C` gave an IC50 (Glucocorticoid receptor [1]) of 0.0088 µM and an EC50 (Glucocorticoid receptor [2]) of 0.0143 µM.

`C[C@]12Cc3cnn(-c4ccc(F)cc4)c3C=C1CCC[C@@H]2[C@](C)(O)c1ccsc1` showed an IC50 (Glucocorticoid receptor [1]) of 0.0008 µM, an EC50 (Glucocorticoid receptor [2]) of 0.001 µM and an EC50 (Glucocorticoid receptor [3]) of 0.0356 µM. It also gave an EC50 (Glucocorticoid receptor [4]) of 0.0142 µM and an EC50 (Mus musculus) of 0.0052 µM.

In the case of `C[C@]12Cc3cnn(-c4ccc(F)cc4)c3C=C1CCC[C@@H]2[C@@H](O)c1cccc(O)c1`, the IC50 (Glucocorticoid receptor [1]) is reported as 0.0249 µM, the EC50 (Glucocorticoid receptor [2]) is reported as 0.0542 µM and the EC50 (Mus musculus) is reported as 0.179 µM.

With `COc1cc([C@H](O)[C@H]2CCCC3=Cc4c(cnn4-c4ccc(F)cc4)C[C@@]32C)ccc1F` the IC50 (Glucocorticoid receptor [1]) was 0.0079 µM, the EC50 (Glucocorticoid receptor [2]) was 0.0313 µM and the EC50 (Mus musculus) was 0.0205 µM.

`C[C@]12Cc3cnn(-c4ccc(F)cc4)c3C=C1CCC[C@@H]2[C@@H](O)c1ccccc1F` was tested, and the IC50 (Glucocorticoid receptor [1]) was 0.0072 µM, the EC50 (Glucocorticoid receptor [2]) was 0.0027 µM and the EC50 (Mus musculus) was 0.0574 µM.

In the case of `CC(C)(O)[C@H]1CCCC2=Cc3c(cnn3-c3ccc(F)cc3)C[C@@]21C`, the IC50 (Glucocorticoid receptor [1]) is reported as 0.0019 µM, the EC50 (Glucocorticoid receptor [2]) is reported as 0.003 µM and the EC50 (Glucocorticoid receptor [3]) is reported as 0.0835 µM. For the same molecule, the EC50 (Glucocorticoid receptor [4]) was 0.182 µM and the EC50 (Mus musculus) was 0.0151 µM.

`C[C@]12Cc3cnn(-c4ccc(F)cc4)c3C=C1CCC[C@@H]2[C@@H](O)Cc1ccccc1` showed an IC50 (Glucocorticoid receptor [1]) of 0.0042 µM, an EC50 (Glucocorticoid receptor [2]) of 0.0139 µM and an EC50 (Mus musculus) of 0.0247 µM.

Molecule `Cc1cc([C@H](O)[C@H]2CCCC3=Cc4c(cnn4-c4ccc(F)cc4)C[C@@]32C)ccc1F` has an IC50 (Glucocorticoid receptor [1]) of 0.0067 µM, an EC50 (Glucocorticoid receptor [2]) of 0.0102 µM and an EC50 (Mus musculus) of 0.0543 µM.

Work on `COc1ccc(C[C@H](O)[C@H]2CCCC3=Cc4c(cnn4-c4ccc(F)cc4)C[C@@]32C)cc1` yielded an IC50 (Glucocorticoid receptor [1]) of 0.0063 µM and an EC50 (Mus musculus) of 0.0666 µM.

`CC(C)(C)[C@H](O)[C@H]1CCCC2=Cc3c(cnn3-c3ccc(F)cc3)C[C@@]21C` showed an IC50 (Glucocorticoid receptor [1]) of 0.0773 µM.
